In brackets after ≈: the same amount, converted by molar mass. Activity calls are given as the source filed them. The calls are words filed in the database; no cut-off is given here.
Assays:
[1] = fCmax in dog at 3 mg/kg, po using spray-dried dispersion formulation; type: ADME, organism-based, Canis lupus familiaris; conditions: in vivo
[2] = Unbound plasma concentration in […] in Sprague-Dawley rat model at 3.2 mg/kg, sc measured after 1.67 hrs; type: ADME, organism-based; conditions: in vivo
Procedure, shortened: (§1)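 Randomly selected animals (N=2/dose) at the end of the rat PPI study, T = 1.67 h. Dosed subcutaneously as a suspension in 0.5% methylcellulose in water. Plasma and brain concentrations were averaged.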

[3] = Toxicity in dog assessed as induction of loose stool at 0.3 mg/kg, po using spray-dried dispersion formulation; type: organism-based, Canis lupus familiaris; conditions: in vivo
[4] = Unbound plasma concentration in […] in Sprague-Dawley rat model at 1 mg/kg, sc measured after 1.67 hrs; type: ADME, organism-based; conditions: in vivo; procedure, shortened: as §1
[5] = Positive allosteric modulation of muscarinic M2/M3 receptor in Hartley guinea pig ileum assessed as increase in donepezil-induced stimulation of contraction in presence of mAChR antagonist atropine; type: tissue-based, Cavia porcellus
Procedure, shortened: (§2)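 PAM mode used guinea pig ileum in a tissue bath. Contraction concentration–response curves were run in the presence of an EC20 of donepezil, with or without atropine.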

[6] = Unbound brain concentration in […] in Sprague-Dawley rat model at 1 mg/kg, sc measured after 1.67 hrs; type: ADME, organism-based; conditions: in vivo; procedure, shortened: as §1
[7] = target: T1, Muscarinic acetylcholine receptor M1 (Homo sapiens) (UniProt P11229); assay: Binding affinity to muscarinic M1 receptor (unknown origin) assessed as recruitment of beta-arrestin by measuring binding constant by Path Hunter assay; type: cell-based; conditions: CHO, filed as positive allosteric modulator
T1 sequence (whole entry): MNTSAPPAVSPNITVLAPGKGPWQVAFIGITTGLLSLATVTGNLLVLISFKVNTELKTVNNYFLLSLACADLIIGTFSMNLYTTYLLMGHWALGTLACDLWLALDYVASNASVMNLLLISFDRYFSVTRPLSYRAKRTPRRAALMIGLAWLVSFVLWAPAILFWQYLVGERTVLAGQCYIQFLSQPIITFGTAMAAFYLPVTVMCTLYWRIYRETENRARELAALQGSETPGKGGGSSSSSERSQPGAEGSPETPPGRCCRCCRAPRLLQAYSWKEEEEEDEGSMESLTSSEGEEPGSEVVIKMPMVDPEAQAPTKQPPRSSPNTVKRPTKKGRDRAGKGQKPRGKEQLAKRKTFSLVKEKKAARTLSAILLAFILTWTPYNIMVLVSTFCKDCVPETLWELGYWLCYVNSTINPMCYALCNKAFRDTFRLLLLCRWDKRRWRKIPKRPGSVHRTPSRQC

[8] = Fraction unbound in Beagle dog plasma; type: ADME, Canis lupus familiaris
[9] = Unbound brain concentration in amphetamine-induced C57BL/6J mouse model of hyperlocomotion at 3.2 mg/kg, sc measured after 1 hr; type: ADME, organism-based; conditions: in vivo
Procedure, shortened: (§3)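 Satellite PK animals from the mouse aLMA study, N=2/dose. Dosed subcutaneously with a solution in 5/15/80 DMSO/Solutol/water. Plasma and brain were sampled at T = 1 h.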

[10] = Fraction unbound in C57BL/6 mouse plasma; type: ADME, cell-free
[11] = Toxicity in male Beagle dog assessed as increase in maximum systolic left ventricular pressure at 3 mg/kg, po observed up to 9 hrs post last dose by telemetry; type: organism-based, Canis lupus familiaris; conditions: in vivo
Procedure, shortened: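 Crossover telemetry study in dogs at three oral doses (0.3, 1 and 3 mg/kg), N=4. Endpoints were blood pressure, maximum systolic left ventricular pressure, LV +dP/dt max, activity, heart rate, and RR, QT and QTc intervals, followed up to 9 h post dose.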

Mus musculus = assay: Reversal of amphetamine-induced hyperlocomotion in C57BL/6J mouse at 1 mg/kg, sc incubated for 30 mins followed by addition of amphetamine measured after 90 mins; type: functional, organism-based; conditions: time 120.0 min
Procedure, shortened: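 The compound was given sc as a solution in 5/15/80 DMSO/Solutol/water, and amphetamine-induced locomotor activity was compared with vehicle. Plasma and brain exposure came from a satellite group (N=2/dose) sampled at 1 h after the same dosing.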

[12] = Aqueous solubility of compound at pH 6.5; type: physicochemical; conditions: buffer
[13] = Ratio of fAUC in dog brain to plasma; type: ADME, cell-free, Canis lupus familiaris; conditions: brain and plasma, read-out: Ratio AUC
[14] = fCmax in dog at 5 mg/kg, po using spray-dried dispersion formulation; type: ADME, organism-based, Canis lupus familiaris; conditions: in vivo
[15] = target: T2, Muscarinic acetylcholine receptor M1 (Homo sapiens, UniProt P11229); assay: Agonist activity at muscarinic M1 receptor (unknown origin) expressed in CHO cells assessed as accumulation of inositol phosphate measured after 30 mins by HTRF assay; type: functional, cell-based
T2 sequence (P11229 whole entry): T1 sequence (whole entry)

[16] = target: T1, Muscarinic acetylcholine receptor M1 (Homo sapiens); assay: Binding affinity to muscarinic M1 receptor (unknown origin) assessed as recruitment of beta-arrestin by Path Hunter assay; type: cell-based; conditions: CHO, filed as positive allosteric modulator
[17] = Unbound plasma concentration in amphetamine-induced C57BL/6J mouse model of hyperlocomotion at 1 mg/kg, sc measured after 1 hr; type: ADME, organism-based; conditions: in vivo; procedure, shortened: as §3
[18] = Toxicity in male rat assessed as increase in body weight at 10 mg/kg, po administered for 14 days; type: organism-based; conditions: in vivo, 336 h, time 14 day
Procedure, shortened: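 Two-week repeat-dose toxicity study in rats. Oral dosing in 0.5% methylcellulose at 3, 10, 30 (males)/15 (females) mg/kg, N=4/sex/dose. Food intake, body weight gain and histopathology were assessed.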

[19] = Unbound plasma concentration in […] in Sprague-Dawley rat model at 0.32 mg/kg, sc measured after 1.67 hrs; type: ADME, organism-based; conditions: in vivo; procedure, shortened: as §1
[20] = Unbound brain concentration in […] in Sprague-Dawley rat model at 3.2 mg/kg, sc measured after 1.67 hrs; type: ADME, organism-based; conditions: in vivo; procedure, shortened: as §1
[21] = Fraction unbound in cynomolgus monkey plasma; type: ADME, cell-free, Macaca fascicularis
[22] = target: Muscarinic acetylcholine receptor M3 (Homo sapiens, UniProt P20309); assay: Positive allosteric modulation of muscarinic M3 receptor (unknown origin) assessed as increase in ACh-induced displacement of [3H]-NMS from M2 receptor
Chain of Muscarinic acetylcholine receptor M3 (P20309 whole entry): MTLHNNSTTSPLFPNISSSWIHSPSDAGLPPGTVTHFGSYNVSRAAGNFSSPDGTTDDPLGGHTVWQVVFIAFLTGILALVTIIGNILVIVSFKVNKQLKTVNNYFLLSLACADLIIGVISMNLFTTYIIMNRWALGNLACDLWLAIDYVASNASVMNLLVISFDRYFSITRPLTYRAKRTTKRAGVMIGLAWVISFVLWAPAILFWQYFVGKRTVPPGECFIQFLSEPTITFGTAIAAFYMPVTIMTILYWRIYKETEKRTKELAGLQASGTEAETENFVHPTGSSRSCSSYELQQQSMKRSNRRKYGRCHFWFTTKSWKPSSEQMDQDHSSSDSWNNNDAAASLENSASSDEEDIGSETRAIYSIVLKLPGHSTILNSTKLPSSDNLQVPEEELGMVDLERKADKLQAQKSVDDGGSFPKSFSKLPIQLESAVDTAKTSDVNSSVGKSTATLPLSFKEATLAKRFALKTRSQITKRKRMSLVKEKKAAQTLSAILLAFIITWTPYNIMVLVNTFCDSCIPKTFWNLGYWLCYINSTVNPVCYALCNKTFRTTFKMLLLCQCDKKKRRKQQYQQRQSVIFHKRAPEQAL
Procedure, shortened: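 Cell lines expressing M2 or M3 were used for [3H]NMS binding. Inhibition of binding by ACh was measured in the presence of fixed compound concentrations of 10, 3, 1, 0.3, 0.1 and 0 µM.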

[23] = Ratio of fAUC in CD-1 mouse brain to plasma at 1 to 10 mg/kg, sc measured after 2 hrs by LC-MS/MS analysis; type: ADME, organism-based; conditions: brain and plasma, dose 1-10 mg/kg, read-out: Ratio AUC
[24] = fCmax in rat at 3 mg/kg, po administered for 14 days; type: ADME, organism-based; conditions: in vivo, 336 h, time 14 day
Procedure, shortened: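 2-week repeat oral dosing in rats, 0.5% methylcellulose formulation; N=4/sex/dose; doses 3, 10, 30 (males)/15 (females) mg/kg; unbound exposures reported per dose and sex.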

[25] = Unbound brain concentration in […] in Sprague-Dawley rat model at 0.32 mg/kg, sc measured after 1.67 hrs; type: ADME, organism-based; conditions: in vivo; procedure, shortened: as §1
[26] = Toxicity in dog assessed as salivation at 5 mg/kg, po using spray-dried dispersion formulation; type: organism-based, Canis lupus familiaris; conditions: in vivo
[27] = Unbound plasma concentration in CD-1 mouse at 3.2 mg/kg, sc measured after 2 hrs by LC-MS/MS analysis; type: ADME, organism-based; conditions: in vivo
[28] = target: T2, Muscarinic acetylcholine receptor M1; assay: Partial agonist activity at human muscarinic M1 receptor stably expressed in CHO cells assessed as increase in intracellular calcium level measured after 10 mins by Fluo-8AM dye based FLIPR TETRA method; type: functional, cell-based
[29] = Positive allosteric modulation of muscarinic M2/M3 receptor in Hartley guinea pig ileum assessed as increase in donepezil-induced stimulation of contraction; type: tissue-based; conditions: Cavia porcellus; procedure, shortened: as §2

Question: Which fCmax [1] does the source give for `Cc1cnc(C(=O)N[C@H]2CCOC[C@@H]2O)cc1Cc1ccc(-c2cscn2)cc1` here?
Answer: 568 nM

Question: What about the “Cp(f)” value [2] of the same compound?
Answer: 123 nM

Question: What about the Activity [3] of the same compound?
Answer: Toxic

Question: And the “Cp(f)” value [4]?
Answer: 45.6 nM

Question: And the Activity [5]?
Answer: Not Active

Question: And the “Drug uptake(free)” value [6]?
Answer: 17.4 nM

Question: And the Kb [7]?
Answer: 5 µM

Question: And the Fu [8]?
Answer: 8.1%

Question: What about the “Drug uptake(free)” value [9] of the same compound?
Answer: 85.2 nM

Question: And the Fu [10]?
Answer: 2.9%

Question: And the Activity [11]?
Answer: Toxic

Question: What about the Activity (Mus musculus) of the same compound?
Answer: Active

Question: What about the solubility [12] of the same compound?
Answer: 2.7 µg/mL (≈ 6.59 µM)

Question: What about the Kp uu [13] of the same compound?
Answer: 0.3

Question: And the fCmax [14]?
Answer: 659 nM

Question: What about the EC50 [15] of the same compound?
Answer: ≥ 9.2 µM

Question: What about the Ka [16] of the same compound?
Answer: 20 µM

Question: And the “Cp(f)” value [17]?
Answer: 76.1 nM

Question: What about the Activity [18] of the same compound?
Answer: Non-Toxic

Question: And the “Cp(f)” value [19]?
Answer: 11.9 nM

Question: What about the “Drug uptake(free)” value [20] of the same compound?
Answer: 44.4 nM

Question: And the Fu [21]?
Answer: 3.2%

Question: And the Activity [22]?
Answer: Not Active

Question: And the Kp uu at 2 h [23]?
Answer: 0.34

Question: And the fCmax [24]?
Answer: 195 nM

Question: And the “Drug uptake(free)” value [25]?
Answer: 4.3 nM

Question: What about the Activity [26] of the same compound?
Answer: Toxic

Question: And the “Cp(f)” value [27]?
Answer: 176 nM

Question: And the EC50 [28]?
Answer: ≥ 3.9 µM

Question: What about the EC50 [29] of the same compound?
Answer: 0.082 µM

Source: ChEMBL document CHEMBL4715734, “Discovery of the Potent and Selective M1 PAM-Agonist N-[(3R,4S)-3-Hydroxytetrahydro-2H-pyran-4-yl]-5-methyl-4-[4-(1,3-thiazol-4-yl)benzyl]pyridine-2-carboxamide (PF-06767832): Evaluation of Efficacy and Cholinergic Side Effects” (J Med Chem, 2016)
